Test [1] deals with HUVEC. Nature of the test: Antiangiogenic activity in human HUVEC cells assessed as capillary like tubular network formation at 0.01 to 1 uM by geltrex-based inverted microscopy analysis. The conditions noted are these: dose 0.01-1 µM. In kind it is functional, cell-based. The gist of the method: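 Geltrex-coated wells, gelled 30 min at 37 °C. HUVEC seeded at 50 000 cells/well and incubated 10 h at 37 °C, then treated at 0.001, 0.01, 0.1 and 1 µM. Tube/cord-like network morphology observed and photographed under an inverted microscope.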

In test [2] the test system is HUVEC. In words: Antiinvasive activity against human HUVEC cells assessed as reduction in cell invasion at 1 uM measured after 24 hrs by crystal violet staining based Boyden chamber assay. More on the design: scale not given: the % may be the effect or the level left. It counts as functional. The gist of the method:
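Boyden invasion: Matrigel-precoated transwells, 8 µm pores. HUVEC (1 x 10^5 per well) in growth-factor-free ECGM top chamber with vehicle or compound (0.001–1 µM); bottom chamber ECGM with 20 ng/mL VEGF. Migration 24 h. Non-migrated cells removed; migrated cells methanol-fixed, stained with 0.05% crystal violet, counted manually, expressed as % of vehicle. Mean ± SEM of three experiments.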

Activity calls are given as the source filed them. The calls are words filed in the database; no cut-off is given here.

`COc1cc2c(Oc3ccc4[nH]c(C)cc4c3F)ncnc2cc1OCCCN1CCCC1` [CEDIRANIB]: in the test on HUVEC [1], the outcome was Active. The Activity in the test on HUVEC [2] is 74%.

The values are drawn from ChEMBL document CHEMBL4765229, “Synthesis and Biological Evaluation of N-[2-(4-Hydroxyphenylamino)-pyridin-3-yl]-4-methoxy-benzenesulfonamide (ABT-751) Tricyclic Analogues as Antimitotic and Antivascular Agents with Potent in Vivo Antitumor Activity” (J Med Chem, 2016).
